# Test results published in ChEMBL document CHEMBL1153922, “Exploration of 4,4-disubstituted pyrrolidine-1,2-dicarboxamides as potent, orally active Factor Xa inhibitors with extended duration of action” (Bioorg Med Chem, 2009).
# Tests used:
# [1] = Half life in iv dosed dog by cassette studies; type: ADME, organism-based, Canis lupus familiaris; conditions: in vivo
# Summary of the method: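 Dog half-life from intravenous cassette dosing, with compounds co-administered IV and plasma sampled for elimination t1/2.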
# [2] = Half life in iv dosed rat by cassette studies; type: ADME, organism-based; conditions: in vivo
# Summary of the method: (§1)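 Rat PK from intravenous cassette dosing, in which several compounds are given together in one IV administration, followed by plasma sampling to derive clearance, Vdss and elimination half-life.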
# [3] = Clearance in iv dosed rat by cassette studies; type: ADME, organism-based; conditions: in vivo; summary of the method: as §1
# [4] = Volume of distribution at steady state in iv dosed rat by cassette studies; type: ADME, organism-based; conditions: in vivo, read-out: Vdss; summary of the method: as §1
# [5] = Clearance in iv dosed rat by singleton studies; type: ADME, organism-based; conditions: in vivo
# Summary of the method: (§2)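 Rat PK from intravenous singleton dosing, in which each compound is given alone IV, followed by plasma sampling to derive clearance, Vdss and elimination half-life.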
# [6] = Volume of distribution at steady state in iv dosed rat by singleton studies; type: ADME, organism-based; conditions: in vivo, read-out: Vdss; summary of the method: as §2
# [7] = Half life in iv dosed dog by singleton studies; type: ADME, organism-based, Canis lupus familiaris; conditions: in vivo
# Summary of the method: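 Dog half-life from intravenous singleton dosing, with each compound given alone IV and plasma sampled for elimination t1/2.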
# [8] = Half life in iv dosed rat by singleton studies; type: ADME, organism-based; conditions: in vivo; summary of the method: as §2
# [9] = Volume of distribution at steady state in Beagle dog at 0.5 mg/kg, iv; type: ADME, organism-based, Canis lupus familiaris; design: dose 0.5 mg/kg, route intravenous; conditions: in vivo, read-out: Vdss
# Summary of the method: (§3)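 Single-dose pharmacokinetics in male animals, with rats being Sprague Dawley. IV dosing was 0.5 mg/kg (rat N = 2, dog N = 3). Oral dosing was 3 mg/kg (rat N = 3, dog N = 2). Plasma was sampled to derive Cmax, Tmax, AUCinf, clearance, Vdss and t1/2, and oral bioavailability (F) was calculated from the PO versus IV exposure.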
# [10] = Clearance in Beagle dog at 0.5 mg/kg, iv; type: ADME, organism-based, Canis lupus familiaris; design: dose 0.5 mg/kg, route intravenous; conditions: in vivo; summary of the method: as §3
# [11] = Absolute oral bioavailability in Sprague-Dawley rat at 3 mg/kg; type: ADME, organism-based; conditions: in vivo; summary of the method: as §3
# [12] = Absolute oral bioavailability in Beagle dog at 3 mg/kg; type: ADME, organism-based, Canis lupus familiaris; conditions: in vivo; summary of the method: as §3
# [13] = Cmax in Sprague-Dawley rat at 3 mg/kg, po; type: ADME, organism-based; design: dose 3 mg/kg, route oral; conditions: in vivo; summary of the method: as §3
# [14] = Tmax in Sprague-Dawley rat at 3 mg/kg, po; type: ADME, organism-based; design: dose 3 mg/kg, route oral; conditions: in vivo; summary of the method: as §3
# [15] = AUC (infinity) in Sprague-Dawley rat at 3 mg/kg, po; type: ADME, organism-based; design: dose 3 mg/kg, route oral, time infinity; conditions: plasma; summary of the method: as §3
# [16] = AUC (infinity) in Sprague-Dawley rat at 0.5 mg/kg, iv; type: ADME, organism-based; design: time infinity, dose 0.5 mg/kg, route intravenous; conditions: plasma; summary of the method: as §3
# [17] = Clearance in Sprague-Dawley rat at 0.5 mg/kg, iv; type: ADME, organism-based; design: dose 0.5 mg/kg, route intravenous; conditions: in vivo; summary of the method: as §3
# [18] = Half life in Sprague-Dawley rat at 0.5 mg/kg, iv; type: ADME, organism-based; design: dose 0.5 mg/kg, route intravenous; conditions: in vivo; summary of the method: as §3
# [19] = AUC (infinity) in Beagle dog at 3 mg/kg, po; type: ADME, organism-based, Canis lupus familiaris; design: time infinity, dose 3 mg/kg, route oral; conditions: plasma; summary of the method: as §3
# [20] = Cmax in Beagle dog at 3 mg/kg, po; type: ADME, organism-based, Canis lupus familiaris; design: dose 3 mg/kg, route oral; conditions: in vivo; summary of the method: as §3
# [21] = Volume of distribution at steady state in Sprague-Dawley rat at 0.5 mg/kg, iv; type: ADME, organism-based; design: dose 0.5 mg/kg, route intravenous; conditions: in vivo, read-out: Vdss; summary of the method: as §3
# [22] = Tmax in Beagle dog at 3 mg/kg, po; type: ADME, organism-based, Canis lupus familiaris; design: dose 3 mg/kg, route oral; conditions: in vivo; summary of the method: as §3
# [23] = Half life in Beagle dog at 0.5 mg/kg, iv; type: ADME, organism-based, Canis lupus familiaris; design: dose 0.5 mg/kg, route intravenous; conditions: in vivo; summary of the method: as §3
# [24] = AUC (infinity) in Beagle dog at 0.5 mg/kg, iv; type: ADME, organism-based, Canis lupus familiaris; design: time infinity, dose 0.5 mg/kg, route intravenous; conditions: plasma; summary of the method: as §3
SMILES,half-life [2] [h],clearance [3] [mL/min/kg],Vd [4] [L/kg],further results
O=C(Nc1ccc(-n2ccccc2=O)cn1)[C@H]1C[C@](O)(c2ccccc2C(F)(F)F)CN1C(=O)Nc1ccc(Cl)cc1,1.9,2.89,0.393,half-life [1]: 1 h
CCO[C@]1(CC)C[C@H](C(=O)Nc2ccc(-n3ccccc3=O)cc2F)N(C(=O)Nc2ccc(Cl)cc2)C1,1.4,,,
CO[C@@H]1C[C@H](C(=O)Nc2ccc(-n3ccccc3=O)cc2F)N(C(=O)Nc2ccc(Cl)cc2)C1 [ERIBAXABAN],2.6,,,clearance [5]: 12 mL/min/kg; Vd [6]: 1.1 L/kg; half-life [7]: 4.9 h; half-life [8]: 2 h
CC[C@@]1(O)C[C@H](C(=O)Nc2ccc(-n3cccc(C)c3=O)cc2F)N(C(=O)Nc2ccc(Cl)cc2)C1,5.2,,,
Cc1cccc([C@@]2(O)C[C@H](C(=O)Nc3ccc(-n4ccccc4=O)cn3)N(C(=O)Nc3ccc(Cl)cc3)C2)c1,1.4,6.78,0.438,
O=C(Nc1ccc(-n2ccccc2=O)cn1)[C@H]1C[C@](O)(c2ccccc2Cl)CN1C(=O)Nc1ccc(Cl)cc1,2.9,4.16,0.923,half-life [1]: 0.8 h
O=C(Nc1ccc(-n2ccccc2=O)cn1)[C@H]1C[C@](O)(c2ccc(F)cc2F)CN1C(=O)Nc1ccc(Cl)cc1,3.3,7.64,1.81,Vd [9]: 2 L/kg; clearance [10]: 2.1 mL/min/kg; bioavailability [11]: 19%; half-life [1]: 7.3 h; bioavailability [12]: 24%; Cmax [13]: 236 ng/mL; Tmax [14]: 1.7 h; AUC(0-inf) [15]: 1010 ng·h/mL; AUC(0-inf) [16]: 978 ng·h/mL; clearance [17]: 9.5 mL/min/kg; half-life [18]: 3.3 h; AUC(0-inf) [19]: 6450 ng·h/mL; Cmax [20]: 397 ng/mL; Vd [21]: 2.4 L/kg; Tmax [22]: 2 h; half-life [23]: 12.6 h; AUC(0-inf) [24]: 4870 ng·h/mL
Cc1ccc([C@@]2(O)C[C@H](C(=O)Nc3ccc(-n4ccccc4=O)cn3)N(C(=O)Nc3ccc(Cl)cc3)C2)cc1,1.8,10.3,1.58,
CO[C@]1(C)C[C@H](C(=O)Nc2ccc(-n3ccccc3=O)cc2F)N(C(=O)Nc2ccc(Cl)cc2)C1,1.7,,,
CC[C@@]1(O)C[C@H](C(=O)Nc2ccc(-n3ccccc3=O)cc2F)N(C(=O)Nc2ccc(Cl)cc2)C1,2.4,,,
O=C(Nc1ccc(-n2ccccc2=O)cn1)[C@H]1C[C@](O)(c2ccccc2)CN1C(=O)Nc1ccc(Cl)cc1,2.9,,,clearance [5]: 6.73 mL/min/kg; half-life [1]: 2.9 h; Vd [6]: 1.49 L/kg
Cc1cccn(-c2ccc(NC(=O)[C@H]3C[C@@](C)(O)CN3C(=O)Nc3ccc(Cl)cc3)c(F)c2)c1=O,1.6,,,
CO[C@@H]1C[C@H](C(=O)Nc2ccc(-n3ccccc3=O)cn2)N(C(=O)Nc2ccc(Cl)cc2)C1,2,,,
Cc1ccccc1[C@@]1(O)C[C@H](C(=O)Nc2ccc(-n3ccccc3=O)cn2)N(C(=O)Nc2ccc(Cl)cc2)C1,1.3,5.12,0.468,
O=C(Nc1ccc(-n2ccccc2=O)cn1)[C@H]1C[C@](O)(c2ccc(F)cc2)CN1C(=O)Nc1ccc(Cl)cc1,1.8,9.44,1.97,
CC[C@@]1(OC)C[C@H](C(=O)Nc2ccc(-n3ccccc3=O)cc2F)N(C(=O)Nc2ccc(Cl)cc2)C1,1.7,,,
O=C(Nc1ccc(-n2ccccc2=O)cc1F)[C@H]1C[C@](O)(c2ccccc2)CN1C(=O)Nc1ccc(Cl)cc1,,,,half-life [8]: 4 h
O=C(Nc1ccc(-n2ccccc2=O)cn1)[C@H]1C[C@](O)(c2ccc(F)c(F)c2)CN1C(=O)Nc1ccc(Cl)cc1,2.1,13.1,1.6,half-life [1]: 2.1 h
